{
  "source": "ChEMBL document CHEMBL1145779",
  "about": "“Structure-activity relationship study and drug profile of N-(4-fluorophenylsulfonyl)-L-valyl-L-leucinal (SJA6017) as a potent calpain inhibitor” (J Med Chem, 2003)",
  "key": {"[1]": {"assay": "The compound was tested for toxicity using human neuroblastoma SY5Y cells", "format": "cell-based", "outline": "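Cytotoxicity was assessed in cultured human neuroblastoma SY5Y cells, alongside rat cerebellar granule neurons.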"}, "[2]": {"assay": "Binding towards monkey plasma protein at 10 uM", "format": "ADME, cell-free", "settings": "cercopithecidae", "outline": "(§1)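 Test compound incubated at 10 or 100 μM with plasma from mouse, rat, monkey, dog and human. The filtrate was analysed, and binding was expressed as percent bound at each concentration.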"}, "[3]": {"assay": "Binding towards monkey plasma protein at 100 uM", "format": "ADME, cell-free", "settings": "cercopithecidae", "outline": "as §1"}, "[4]": {"assay": "Binding towards human plasma protein at 10 uM", "format": "ADME, cell-free", "outline": "as §1"}, "[5]": {"assay": "Binding towards human plasma protein at 100 uM", "format": "ADME, cell-free", "outline": "as §1"}, "Canis familiaris [6]": {"organism": "Canis familiaris", "assay": "Plasma protein binding towards dog plasma at 10 uM", "format": "ADME, Canis lupus familiaris", "outline": "as §1"}, "Mus musculus [7]": {"organism": "Mus musculus", "assay": "Binding towards mouse plasma protein at 100 uM", "format": "ADME", "outline": "as §1"}, "Rattus norvegicus [8]": {"organism": "Rattus norvegicus", "assay": "Binding towards rat plasma protein at 10 uM", "format": "ADME", "outline": "as §1"}, "Rattus norvegicus [9]": {"organism": "Rattus norvegicus", "assay": "Binding towards rat plasma protein at 100 uM", "format": "ADME", "outline": "as §1"}, "Cytochrome P450 2C19": {"target": "Cytochrome P450 2C19 (Homo sapiens, UniProt P33261)", "sequence (P33261 whole entry)": "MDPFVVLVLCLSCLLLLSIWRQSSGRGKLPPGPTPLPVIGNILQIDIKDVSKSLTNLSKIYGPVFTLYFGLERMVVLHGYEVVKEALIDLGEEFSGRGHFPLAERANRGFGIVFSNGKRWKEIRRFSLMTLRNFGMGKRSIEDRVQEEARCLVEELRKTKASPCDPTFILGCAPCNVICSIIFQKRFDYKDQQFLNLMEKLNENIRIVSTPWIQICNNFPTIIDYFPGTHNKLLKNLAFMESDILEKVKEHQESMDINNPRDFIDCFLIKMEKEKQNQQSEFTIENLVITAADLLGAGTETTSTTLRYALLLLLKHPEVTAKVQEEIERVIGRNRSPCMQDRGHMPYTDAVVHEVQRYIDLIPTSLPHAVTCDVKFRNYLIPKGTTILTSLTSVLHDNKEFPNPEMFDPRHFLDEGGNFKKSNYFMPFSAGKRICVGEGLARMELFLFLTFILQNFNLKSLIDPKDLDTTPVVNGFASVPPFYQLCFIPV", "assay": "Inhibition of Cytochrome P450 2C19", "format": "ADME"}, "Cathepsin B": {"target": "Cathepsin B (Homo sapiens, UniProt P07858)", "assay": "Inhibitory activity against Cathepsin B"}, "Cytochrome P450 2C9": {"target": "Cytochrome P450 2C9 (Homo sapiens, UniProt P11712)", "sequence (P11712 whole entry)": "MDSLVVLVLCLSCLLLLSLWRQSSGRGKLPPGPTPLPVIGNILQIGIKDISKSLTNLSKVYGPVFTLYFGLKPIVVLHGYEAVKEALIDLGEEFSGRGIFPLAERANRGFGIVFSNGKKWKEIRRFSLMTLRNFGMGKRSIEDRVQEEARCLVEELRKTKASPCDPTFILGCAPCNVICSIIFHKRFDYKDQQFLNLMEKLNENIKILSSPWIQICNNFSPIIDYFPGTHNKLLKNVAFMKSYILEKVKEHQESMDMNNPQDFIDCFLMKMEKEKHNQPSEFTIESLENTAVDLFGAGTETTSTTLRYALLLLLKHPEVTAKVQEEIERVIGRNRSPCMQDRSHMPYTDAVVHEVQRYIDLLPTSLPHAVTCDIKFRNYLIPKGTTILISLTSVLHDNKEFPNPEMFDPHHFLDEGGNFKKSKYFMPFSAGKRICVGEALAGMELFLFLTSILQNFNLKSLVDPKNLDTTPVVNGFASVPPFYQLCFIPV", "assay": "Inhibition of Cytochrome P450 2C9", "format": "ADME"}, "Coagulation factor X": {"target": "Coagulation factor X (Homo sapiens, UniProt P00742)", "sequence (P00742 41-179 limits assumed)": "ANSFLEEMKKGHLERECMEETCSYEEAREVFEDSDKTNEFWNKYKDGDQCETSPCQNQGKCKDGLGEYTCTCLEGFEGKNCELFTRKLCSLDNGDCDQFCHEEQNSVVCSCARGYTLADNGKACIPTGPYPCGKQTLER", "sequence (P00742 235-488 limits assumed)": "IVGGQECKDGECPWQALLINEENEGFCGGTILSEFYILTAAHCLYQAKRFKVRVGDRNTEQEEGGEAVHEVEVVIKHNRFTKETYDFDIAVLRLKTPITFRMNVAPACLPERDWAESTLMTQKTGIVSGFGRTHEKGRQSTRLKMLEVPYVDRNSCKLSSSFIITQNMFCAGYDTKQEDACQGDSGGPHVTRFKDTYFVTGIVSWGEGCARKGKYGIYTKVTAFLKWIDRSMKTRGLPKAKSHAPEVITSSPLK", "assay": "Inhibitory activity against Coagulation factor X"}, "Coagulation factor VII": {"target": "T1, Coagulation factor VII (Homo sapiens, UniProt P08709)", "T1 sequence (P08709 whole entry)": "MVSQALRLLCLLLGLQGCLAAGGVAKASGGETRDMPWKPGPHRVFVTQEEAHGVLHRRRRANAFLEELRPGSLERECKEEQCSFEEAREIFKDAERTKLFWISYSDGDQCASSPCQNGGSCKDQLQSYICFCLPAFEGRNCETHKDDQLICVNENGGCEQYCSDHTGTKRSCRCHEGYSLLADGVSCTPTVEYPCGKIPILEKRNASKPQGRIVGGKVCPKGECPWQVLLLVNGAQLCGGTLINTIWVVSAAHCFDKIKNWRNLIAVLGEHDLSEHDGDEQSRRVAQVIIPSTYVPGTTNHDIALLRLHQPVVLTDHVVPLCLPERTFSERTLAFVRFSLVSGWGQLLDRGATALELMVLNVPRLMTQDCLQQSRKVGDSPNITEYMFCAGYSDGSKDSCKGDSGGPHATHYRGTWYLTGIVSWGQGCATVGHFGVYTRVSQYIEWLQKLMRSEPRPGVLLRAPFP", "assay": "Inhibitory activity against coagulation factor VII"}, "Chymotrypsinogen A": {"target": "Chymotrypsinogen A (Bos taurus, UniProt P00766)", "assay": "Inhibitory activity against Chymotrypsinogen"}, "Cytochrome P450 3A4 [10]": {"target": "T2, Cytochrome P450 3A4 (Homo sapiens, UniProt P08684)", "T2 sequence (P08684 whole entry)": "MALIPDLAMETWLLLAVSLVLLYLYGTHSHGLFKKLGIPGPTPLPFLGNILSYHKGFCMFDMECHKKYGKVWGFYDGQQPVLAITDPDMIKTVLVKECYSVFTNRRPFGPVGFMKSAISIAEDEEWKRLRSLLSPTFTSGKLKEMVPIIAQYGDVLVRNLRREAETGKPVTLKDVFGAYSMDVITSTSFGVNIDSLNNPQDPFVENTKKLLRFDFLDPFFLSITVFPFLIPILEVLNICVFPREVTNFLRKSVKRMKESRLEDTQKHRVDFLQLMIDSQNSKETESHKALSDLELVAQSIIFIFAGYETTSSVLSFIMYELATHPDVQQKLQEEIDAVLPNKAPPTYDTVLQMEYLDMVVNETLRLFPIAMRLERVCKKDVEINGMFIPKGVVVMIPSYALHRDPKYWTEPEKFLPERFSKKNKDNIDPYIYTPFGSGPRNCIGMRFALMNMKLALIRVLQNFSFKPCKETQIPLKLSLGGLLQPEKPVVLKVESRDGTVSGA", "assay": "Inhibition of Cytochrome P450 3A4 as BFC substrate", "format": "ADME"}, "Cytochrome P450 3A4 [11]": {"target": "T2, Cytochrome P450 3A4", "assay": "Inhibition of Cytochrome P450 3A4 as BQ substrate", "format": "ADME"}, "Cytochrome P450 2D6": {"target": "Cytochrome P450 2D6 (Homo sapiens, UniProt P10635)", "sequence (P10635 whole entry)": "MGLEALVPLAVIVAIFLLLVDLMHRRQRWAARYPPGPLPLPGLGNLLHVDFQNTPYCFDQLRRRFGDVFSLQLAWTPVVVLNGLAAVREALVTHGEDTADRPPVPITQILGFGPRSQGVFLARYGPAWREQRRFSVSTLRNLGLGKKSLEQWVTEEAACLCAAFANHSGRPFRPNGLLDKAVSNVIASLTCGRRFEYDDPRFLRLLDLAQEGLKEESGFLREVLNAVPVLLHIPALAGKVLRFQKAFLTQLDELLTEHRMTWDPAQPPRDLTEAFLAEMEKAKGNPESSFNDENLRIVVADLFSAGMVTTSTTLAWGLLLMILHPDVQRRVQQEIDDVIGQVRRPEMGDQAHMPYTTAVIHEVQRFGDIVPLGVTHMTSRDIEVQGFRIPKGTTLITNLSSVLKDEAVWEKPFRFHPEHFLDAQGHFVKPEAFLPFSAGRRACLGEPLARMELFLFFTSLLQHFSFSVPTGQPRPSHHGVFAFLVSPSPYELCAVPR", "assay": "Inhibition of Cytochrome P450 2D6", "format": "ADME"}, "Caspase-1": {"target": "T3, Caspase-1 (Homo sapiens, UniProt P29466)", "T3 sequence (P29466 whole entry)": "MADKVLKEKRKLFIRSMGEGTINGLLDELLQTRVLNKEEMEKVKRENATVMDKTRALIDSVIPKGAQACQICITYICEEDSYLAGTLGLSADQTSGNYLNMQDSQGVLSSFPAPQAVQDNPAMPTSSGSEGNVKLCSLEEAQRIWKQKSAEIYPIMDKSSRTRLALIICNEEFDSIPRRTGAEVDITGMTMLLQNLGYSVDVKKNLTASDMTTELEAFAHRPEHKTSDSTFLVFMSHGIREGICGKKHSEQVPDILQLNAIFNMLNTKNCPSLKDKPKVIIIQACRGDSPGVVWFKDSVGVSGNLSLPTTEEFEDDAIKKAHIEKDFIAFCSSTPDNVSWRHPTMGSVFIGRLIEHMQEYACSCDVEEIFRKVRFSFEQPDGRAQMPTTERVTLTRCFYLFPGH", "assay": "Inhibitory activity against interleukin 1-beta converting enzyme (IL-1 beta converting enzyme)"}, "Proteasome": {"test_system": "Proteasome", "assay": "Inhibitory activity against proteasome", "format": "subcellular"}, "Serine protease 1": {"target": "Serine protease 1 (Homo sapiens, UniProt P07477)", "sequence (P07477 whole entry)": "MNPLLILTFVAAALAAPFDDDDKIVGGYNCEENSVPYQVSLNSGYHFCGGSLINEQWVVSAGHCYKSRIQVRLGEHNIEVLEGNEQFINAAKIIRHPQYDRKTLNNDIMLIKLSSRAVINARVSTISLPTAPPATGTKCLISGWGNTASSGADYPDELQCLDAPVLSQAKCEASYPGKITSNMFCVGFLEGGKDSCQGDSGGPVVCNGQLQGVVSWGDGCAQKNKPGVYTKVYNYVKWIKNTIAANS", "assay": "Inhibitory activity against trypsin"}, "Prothrombin": {"target": "Prothrombin (Homo sapiens, UniProt P00734)", "assay": "Inhibitory activity against thrombin"}, "Canis familiaris [12]": {"organism": "Canis familiaris", "assay": "Plasma protein binding towards dog plasma at 100 uM", "format": "ADME, Canis lupus familiaris", "outline": "as §1"}, "Mus musculus [13]": {"organism": "Mus musculus", "assay": "Binding towards mouse plasma protein at 10 uM", "format": "ADME", "outline": "as §1"}},
  "data": [
    {"smiles": "CC(C)C[C@H](C=O)NC(=O)[C@@H](NS(=O)(=O)c1ccc2ccccc2c1)C(C)C", "values": [
      {"measurement": "CC50", "setting": "[1]; read-out: LD50 (the source's name)", "result": 9.8, "unit": "µM"}
    ]},
    {"smiles": "CC(C)C[C@H](C=O)NC(=O)[C@@H](NS(=O)(=O)c1ccc(F)cc1)C(C)C", "values": [
      {"measurement": "Binding", "setting": "[2]", "result": 95.1, "unit": "%"},
      {"measurement": "Binding", "setting": "[3]", "result": 90.5, "unit": "%"},
      {"measurement": "Binding", "setting": "[4]", "result": 95.4, "unit": "%"},
      {"measurement": "Binding", "setting": "[5]", "result": 91.6, "unit": "%"},
      {"measurement": "Binding", "setting": "Canis familiaris [6]", "result": 75.8, "unit": "%"},
      {"measurement": "Binding", "setting": "Mus musculus [7]", "result": 90.2, "unit": "%"},
      {"measurement": "Binding", "setting": "Rattus norvegicus [8]", "result": 89.9, "unit": "%"},
      {"measurement": "Binding", "setting": "Rattus norvegicus [9]", "result": 85.4, "unit": "%"},
      {"measurement": "IC50", "setting": "Cytochrome P450 2C19", "result": 177, "unit": "µM"},
      {"measurement": "IC50", "setting": "Cathepsin B", "result": 0.015, "unit": "µM"},
      {"measurement": "IC50", "setting": "Cytochrome P450 2C9", "result": 492, "unit": "µM"},
      {"measurement": "IC50", "setting": "Coagulation factor X", "result": "> 60", "unit": "µM"},
      {"measurement": "IC50", "setting": "Coagulation factor VII", "result": "> 100", "unit": "µM"},
      {"measurement": "IC50", "setting": "Chymotrypsinogen A", "result": "> 200", "unit": "µM"},
      {"measurement": "IC50", "setting": "Cytochrome P450 3A4 [10]", "result": 81, "unit": "µM"},
      {"measurement": "IC50", "setting": "Cytochrome P450 3A4 [11]", "result": 531, "unit": "µM"},
      {"measurement": "IC50", "setting": "Cytochrome P450 2D6", "result": 291, "unit": "µM"},
      {"measurement": "IC50", "setting": "Caspase-1", "result": "> 100", "unit": "µM"},
      {"measurement": "CC50", "setting": "[1]", "result": "> 1000", "unit": "µM"},
      {"measurement": "IC50", "setting": "Proteasome", "result": "> 200", "unit": "µM"},
      {"measurement": "IC50", "setting": "Serine protease 1", "result": "> 100", "unit": "µM"},
      {"measurement": "IC50", "setting": "Prothrombin", "result": "> 100", "unit": "µM"},
      {"measurement": "Binding", "setting": "Canis familiaris [12]", "result": 66.8, "unit": "%"},
      {"measurement": "Binding", "setting": "Mus musculus [13]", "result": 89.9, "unit": "%"}
    ]}
  ]
}
